Measurements gathered from unrelated publications.
Each line is one published result; the experiments were not run side by side.
Target: Serine/threonine-protein kinase TAO3 (TAOK3, Homo sapiens, UniProt Q9H2K8)
Sequence (Q9H2K8 1-898, as in one of the studies): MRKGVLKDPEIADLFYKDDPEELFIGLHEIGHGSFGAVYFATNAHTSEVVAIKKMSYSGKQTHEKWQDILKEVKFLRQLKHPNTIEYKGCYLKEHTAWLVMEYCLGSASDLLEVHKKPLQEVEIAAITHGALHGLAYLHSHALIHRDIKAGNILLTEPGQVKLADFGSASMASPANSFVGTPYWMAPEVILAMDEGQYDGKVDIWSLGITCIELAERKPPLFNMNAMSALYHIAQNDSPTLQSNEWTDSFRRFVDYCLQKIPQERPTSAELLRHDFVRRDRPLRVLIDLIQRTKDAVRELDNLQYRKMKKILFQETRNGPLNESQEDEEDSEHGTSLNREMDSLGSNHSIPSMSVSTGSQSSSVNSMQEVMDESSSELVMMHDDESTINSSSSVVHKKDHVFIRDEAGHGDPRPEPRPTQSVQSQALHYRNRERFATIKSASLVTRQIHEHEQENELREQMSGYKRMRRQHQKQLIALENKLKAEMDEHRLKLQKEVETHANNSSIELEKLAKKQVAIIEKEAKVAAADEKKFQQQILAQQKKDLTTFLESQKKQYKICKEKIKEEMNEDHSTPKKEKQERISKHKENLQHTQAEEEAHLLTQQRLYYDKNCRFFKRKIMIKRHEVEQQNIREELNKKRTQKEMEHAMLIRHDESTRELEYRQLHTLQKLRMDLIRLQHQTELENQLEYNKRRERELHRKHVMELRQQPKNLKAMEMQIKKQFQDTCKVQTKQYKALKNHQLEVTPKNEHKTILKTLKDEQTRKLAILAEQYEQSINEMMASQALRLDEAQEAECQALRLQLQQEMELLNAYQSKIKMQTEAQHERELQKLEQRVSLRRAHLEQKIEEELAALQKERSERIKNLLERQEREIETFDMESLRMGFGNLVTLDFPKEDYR

Compound | observed | method | concentration | remaining binding
C[C@H]1CCN(c2nccc(-c3cnn4ncccc34)n2)C1 | binding |  | 1 µM | 86%
O=C(c1ccc(Nc2ncc(Cl)c(-c3ccc(Cl)s3)n2)cc1)N1CCC(N2CCCC2)CC1 | binding | competition with immobilised ligand | 1 µM | 49%
Nc1ncc2c(n1)-c1c([nH]c3ccc(C#CC4CC4)cc13)CCCC2 | binding | competition with immobilised ligand | 1 µM | 89%
O=C(NCC1CCOCC1)c1n[nH]cc1NC(=O)c1c(F)cccc1F | binding | competition with immobilised ligand | 1 µM | 45%
CN(C)c1ncc(F)c(-c2cnn3ncccc23)n1 | binding |  | 1 µM | 78%
c1cncc(-c2cccc(Nc3nccc(NC4CCCCC4)n3)c2)c1 | binding | competition with immobilised ligand | 10 µM | 98%
COc1ccnn2ncc(-c3ccnc(N(C)C)n3)c12 | binding |  | 1 µM | 82%
Cn1cc(Cl)c2c(Oc3c(F)cc(Nc4cc(Cl)nc(N)n4)cc3F)ccnc21 | cell-free assay | competition with immobilised ligand | 0.1 µM | 100%
F[C@@H]1CCN(c2nccc(-c3cnn4ncccc34)n2)C1 | binding |  | 1 µM | 55%
C[C@@H]1CN(c2cc(-c3nn(C)c4ccc(OC5(C)CC5)cc34)ncn2)C[C@H](C)O1 | binding | competition with immobilised ligand | 1 µM | 35%
O=C(c1ccc(Nc2nccc(-c3cc4ccccc4s3)n2)cc1)N1CCC(N2CCCC2)CC1 | binding | competition with immobilised ligand | 1 µM | 100%
c1cnn2ncc(-c3ccnc(N4CCC45COC5)n3)c2c1 | binding |  | 1 µM | 73%
C=CC(=O)N1CCC(C(=O)NCC(=O)N2CCN(c3nc(-c4cnc(N)nc4C(F)F)nc(N4CCOCC4)n3)CC2)CC1 | binding | competition with immobilised ligand | 1 µM | 77%
CCC(=O)N[C@H]1CC[C@@H](C(=O)N(C)c2ccc(-c3nc4ccccc4o3)cc2)C1 | cell-free assay | competition with immobilised ligand | 1 µM | 70%
COc1cnc(Nc2cccc(S(N)(=O)=O)c2)nc1N1CCN(c2ccccc2)CC1 | binding | competition with immobilised ligand | 1 µM | 85%
O=C1CCc2cc(Nc3cc(OC4CCOCC4)c([N+](=O)[O-])cc3Cl)ccc2N1 | cell-free assay | competition with immobilised ligand | 1 µM | 81%
O=C(c1ccc(Nc2ncc(Cl)c(-c3cc4ccccc4s3)n2)cc1)N1CCC(N2CCCC2)CC1 | binding | competition with immobilised ligand | 1 µM | 68%
Cn1nc(C(F)(F)F)cc1-c1cnc(N2CCc3cc(S(=O)(=O)Nc4c(F)cc(Cl)cc4F)cc(N4CCCC4=O)c32)nc1 | cell-free assay | competition with immobilised ligand | 1 µM | 93%
COc1ncc2cc3ccccc3nc2c1C#N | cell-free assay | competition with immobilised ligand | 5 µM | 100%
c1ccc(N2CCN(Cc3nc4ccccc4[nH]3)CC2)nc1 | binding | competition with immobilised ligand | 1 µM | 86%
N[C@@H]1CCN(c2nccc(-c3cnn4ncccc34)n2)C1 | binding |  | 1 µM | 100%
COc1cnc(Nc2cccc(S(N)(=O)=O)c2)nc1N1CCN(c2ccccc2)C(=O)C1 | binding | competition with immobilised ligand | 1 µM | 93%
